Published values collected from several papers.
Lines come from different studies, so protocols differ.
Read-out: binding
ERBB2: Receptor tyrosine-protein kinase erbB-2 (ERBB2, Homo sapiens, UniProt P04626)
ABL1 non-phosphorylated: Tyrosine-protein kinase ABL1, non-phosphorylated (ABL1, Homo sapiens, UniProt P00519)

| SMILES | target | assay | conditions | Kd [µM] |
| --- | --- | --- | --- | --- |
| CC#CC(=O)N1CC[C@@H](n2cc(-c3ccc(Oc4c(F)cccc4F)cc3)c3c(N)n[nH]c(=O)c32)C1 | ERBB2 | competition with immobilised ligand | – | > 3 |
| COc1cc(Nc2ncc3c(n2)-c2ccc(Cl)cc2C(c2c(F)cccc2OC)=NC3)ccc1C(=O)O | Protein-tyrosine kinase 2-beta (PTK2B, Homo sapiens, UniProt Q14289) | – | lysate | 2.99 |
| FC(F)(F)c1n[nH]cc1-c1nc2ccc3[nH]ncc3c2c2c1CCCC2 | ABL1 non-phosphorylated | competition with immobilised ligand | – | 5.8 |
| O=c1cccccc1O | Carbonic anhydrase 2 (CA2, Homo sapiens, UniProt P00918) | ITC | – | 1680 |
| Cc1cc(Nc2cc3ncccc3c(N[C@@H]3C[C@H]4CC[C@@H](C3)N4CCC#N)n2)n[nH]1 | Mitogen-activated protein kinase kinase kinase 2 (MAP3K2, Homo sapiens, UniProt Q9Y2U5) | competition with immobilised ligand | – | 0.019 |
| COc1ccc2c(c1)sc(-c1ccc(N(C)C)cc1)[n+]2C | Alpha-synuclein, fibril (SNCA, Homo sapiens, UniProt P37840) | SPR | – | 72.3 |
| Cc1cc2nc3c(=O)[nH]c(=O)nc-3n(C[C@H](O)[C@H](O)[C@H](O)COP(=O)(O)OP(=O)(O)OC[C@H]3O[C@@H](n4cnc5c(N)ncnc54)[C@H](O)[C@@H]3O)c2cc1C | Cytotoxic granule associated RNA binding protein TIA1 (TIA1, Homo sapiens, UniProt P31483) | – | lysate | 0.038 |
| N#CC1(c2ccc(NC(=O)c3cccnc3NCc3ccncc3)cc2)CCCC1 | AMP-activated protein kinase (AMPK) alpha-1/beta-1/gamma-1 (PRKAG1/PRKAA1/PRKAB1, Homo sapiens, UniProt P54619+Q13131+Q9Y478) | SPR | – | 2.49 |
| CC(C)C[C@H](NC(=O)[C@H](CO)NC(=O)[C@H](Cc1ccc(O)cc1)NC(=O)[C@H](CS)NC(=O)[C@H](CS)NC(=O)[C@@H](N)CCCCN)C(=O)O | ERBB2 | fluorescence | pH 7.4 | 0.18 |
| O=C1Nc2ccccc2C1=O | Parkinson disease protein 7 (PARK7, Homo sapiens, UniProt Q99497) | SPR | – | 2 |
| Cc1cnc(-c2ccc(-c3ccc(NC(=O)Nc4c(F)cc(F)cc4F)cc3F)c3c2C(=O)NC3)[nH]1 | Tyrosine-protein kinase ITK/TSK (ITK, Homo sapiens, UniProt Q08881) | competition with immobilised ligand | – | 0.0059 |
| Cc1ccc(NC(=O)c2ccc(CN3CCS(=N)(=O)CC3)cc2)cc1Nc1nccc(-c2cccnc2)n1 | ABL1 non-phosphorylated | competition with immobilised ligand | – | 0.079 |
